Test results as given in PMC11310838 (RSC Advances, 2024).
Like-named read-outs stand apart in the source and are kept apart here.

Tests used:
HEPG2 cell line = experiment: Sulforhodamine B; type: cell-based, human; settings: Homo sapiens, HepG2, 48 h
In short: (§1)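 Carcinoma lines came from the National Cancer Institute, Cairo, and were grown as monolayers in DMEM with 10% FBS and 1% penicillin–streptomycin. Final DMSO was ≤0.1% (v/v). Cells were treated for 48 h either at a single 100 μM dose (% growth inhibition) or at 0, 6.25, 12.5, 25 and 50 μM. SRB staining was read at 570 nm as % viability. IC50 came from dose–response curve fitting.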

HCT-116 cells [1] = experiment: RT-PCR of apoptosis-related genes; type: cell-based, human; settings: HCT-116, IC50 = 8.5 μM, 48 h, untreated control = 1
In short: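 HCT-116 cells were exposed to the test compound for 48 h, alongside untreated cells. Relative expression of apoptosis-related genes was measured by real-time PCR. Ct values were normalised to β-actin, and untreated control was set to fold change = 1. Data are the mean ± SD of 3 independent runs.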

MCF7 cell line = experiment: Sulforhodamine B; type: cell-based, human; settings: Homo sapiens, MCF7, 48 h
In short: as §1

[2] = tested on: HDF cell line (Human Dermal Fibroblasts); experiment: Sulforhodamine B; type: cell-based; settings: Homo sapiens, HDF, 48 h, read-out: Percentage of cell growth inhibition at [100 μM] HDF
In short: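 Normal human dermal fibroblasts came from the National Cancer Institute, Cairo. Final DMSO was ≤0.1% (v/v). Cells were exposed to the test compound at a single 100 μM dose for 48 h. Growth inhibition was measured by the sulforhodamine-B method, with absorbance read at 570 nm and expressed as percentage of cell viability.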

HCT-116 cells [3] = experiment: DNA content-flow cytometry cell cycle analysis; type: cell-based, human; settings: HCT-116, treated at IC50 = 8.5 μM, 48 h; control 3.77%
[4] = tested on: cancer cell lines (HCT116, HEPG2, MCF7); experiment: SRB single-dose screen, summary over cancer cell lines; type: cell-based; settings: Homo sapiens, 48 h, read-out: percentage of cell growth inhibition on the cancer cell lines
In short: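 Human carcinoma lines grown as monolayers in DMEM with 10% FBS and 1% penicillin–streptomycin. Each test compound was applied once at 100 μM for 48 h, with final DMSO at most 0.1% (v/v) in control and treated wells. Growth was measured by sulforhodamine-B staining, with OD read at 570 nm. Percentage growth inhibition was calculated from viability relative to the untreated control.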

HCT116 cell line = experiment: Sulforhodamine B; type: cell-based, human
In short: as §1

EGFR kinase = EGFR kinase (Homo sapiens, UniProt P00533); experiment: EGFR kinase inhibitory assay; type: biochemical
EGFR kinase, sequence (P00533 25-1210): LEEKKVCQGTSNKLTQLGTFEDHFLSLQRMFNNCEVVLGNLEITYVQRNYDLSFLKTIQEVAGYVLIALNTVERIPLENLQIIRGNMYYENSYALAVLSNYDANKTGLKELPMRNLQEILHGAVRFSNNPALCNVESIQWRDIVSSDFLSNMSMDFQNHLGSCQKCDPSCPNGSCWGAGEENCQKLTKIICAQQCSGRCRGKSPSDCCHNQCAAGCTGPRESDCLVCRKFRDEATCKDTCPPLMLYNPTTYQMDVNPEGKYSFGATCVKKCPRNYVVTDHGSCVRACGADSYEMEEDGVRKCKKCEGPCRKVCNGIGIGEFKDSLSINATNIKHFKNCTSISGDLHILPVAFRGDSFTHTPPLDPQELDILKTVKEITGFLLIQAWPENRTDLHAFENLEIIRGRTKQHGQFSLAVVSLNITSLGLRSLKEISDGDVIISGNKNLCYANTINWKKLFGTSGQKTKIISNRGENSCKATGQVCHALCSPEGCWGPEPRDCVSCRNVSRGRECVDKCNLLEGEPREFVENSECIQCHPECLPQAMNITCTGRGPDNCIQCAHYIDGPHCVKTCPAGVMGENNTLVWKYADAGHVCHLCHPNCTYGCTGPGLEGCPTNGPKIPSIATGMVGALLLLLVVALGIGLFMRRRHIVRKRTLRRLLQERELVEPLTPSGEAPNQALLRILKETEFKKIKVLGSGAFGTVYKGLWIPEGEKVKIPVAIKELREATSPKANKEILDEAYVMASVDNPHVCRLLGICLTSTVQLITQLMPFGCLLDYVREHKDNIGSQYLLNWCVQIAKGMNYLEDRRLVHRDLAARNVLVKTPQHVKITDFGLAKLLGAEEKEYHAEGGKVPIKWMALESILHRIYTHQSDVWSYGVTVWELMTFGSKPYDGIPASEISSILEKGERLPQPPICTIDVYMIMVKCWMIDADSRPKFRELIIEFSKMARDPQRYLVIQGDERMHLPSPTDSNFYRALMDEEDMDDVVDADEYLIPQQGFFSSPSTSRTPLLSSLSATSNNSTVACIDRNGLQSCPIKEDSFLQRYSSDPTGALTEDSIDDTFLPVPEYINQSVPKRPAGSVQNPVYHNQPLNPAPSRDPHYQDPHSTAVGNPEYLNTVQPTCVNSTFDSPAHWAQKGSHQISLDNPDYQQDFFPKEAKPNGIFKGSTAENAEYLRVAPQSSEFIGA

HCT-116 cells [5] = experiment: Annexin V/PI staining flow cytometry; type: cell-based, human; settings: HCT-116, treated at IC50 = 8.5 μM, 48 h

Cc1nc(NN=Cc2ccccc2OCC(=O)N2CCN(C(=O)COc3ccccc3C=NNc3nc(C)c(N=Nc4ccc(Br)cc4)s3)CC2)sc1N=Nc1ccc(Br)cc1 [Compound 9i, 1,1′-(Piperazine-1,4-diyl)bis(2-(2-(((4-methyl-5-(4-bromophenylazo)thiazol-2-yl)hydrazono)-methyl)phenoxy)ethanone)]
IC50 (HEPG2 cell line; read-out: IC50 (μM) ± SD HEPG2): 22 ± 2.9 µM | inhibition at 100 µM (HEPG2 cell line; read-out: Percentage of cell growth inhibition at [100 μM] HEPG2): 91 ± 3.56% | Bcl-2 expression fold change (HCT-116 cells [1]; downregulated): 0.76 fold change | P53 fold change (HCT-116 cells [1]; upregulated): 10.87 fold change | caspase-3 level fold change (HCT-116 cells [1]; upregulated): 9.87 fold change | caspase-8 level fold change (HCT-116 cells [1]; upregulated): 7.6 fold change | caspase-9 level fold change (HCT-116 cells [1]; upregulated): 11.6 fold change | IC50 (MCF7 cell line; read-out: IC50 (μM) ± SD MCF7): 13 ± 2.8 µM | inhibition at 100 µM (MCF7 cell line; read-out: Percentage of cell growth inhibition at [100 μM] MCF7): 89.9 ± 2.3% | inhibition at 100 µM [2]: 71.6 ± 17.3% | cell population at the P2 phase (HCT-116 cells [3]): 51.89% | inhibition at 100 µM [4]: > 80% | IC50 (HCT116 cell line; Homo sapiens, HCT-116, 48 h, read-out: IC50 (μM) ± SD HCT116, 48 h treatment, SRB): 8.5 µM | inhibition at 100 µM (HCT116 cell line; Homo sapiens, HCT-116, 48 h, read-out: Percentage of cell growth inhibition at [100 μM] HCT116): 89.6 ± 5.3% | IC50 (HCT116 cell line; read-out: IC50 (μM) ± SD HCT116, 48 h treatment, SRB): 8.51 ± 2.5 µM | IC50 (EGFR kinase): 0.0012 ± 5e-05 µM | % of EGFR inhibition (EGFR kinase; concentration not given, average of three replicates): 97.5 ± 2.1% | induction of apoptotic cell death vs untreated control (HCT-116 cells [5]): 4.16 fold | induction of necrosis cell death vs untreated control (HCT-116 cells [5]): 4.79 fold | early apoptosis (HCT-116 cells [5]; control 1.69%): 0.54% | late apoptosis (HCT-116 cells [5]; control 2.36%): 16.31% | total apoptosis (HCT-116 cells [5]; control 4.05%): 16.85%
